In ChEMBL document CHEMBL1141421, “Chemical transformation and biological activities of ambrein, a major product of ambergris from Physeter macrocephalus (sperm whale)” (J Nat Prod, 2007):
Converted amounts (≈) assume the structure as drawn.

Legend:
[1] = Cytotoxicity against human MCF7 cells by MTT assay; type: cell-based; settings: read-out: ED50 (the source's name)
Method in brief: (§1)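 MTT read-out on human tumour cells: Hepa59T/VGH liver carcinoma, WiDr colon adenocarcinoma, A-549 lung carcinoma and MCF-7 breast adenocarcinoma. ED50 taken as the sample concentration giving 50% lower absorbance than untreated cells.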

[2] = Cytotoxicity against human WiDr cells by MTT assay; type: cell-based; settings: read-out: ED50 (the source's name); method in brief: as §1
[3] = Antiinflammatory activity assessed as inhibition of fMLP-induced elastase release in human neutrophils at 10 ug/mL relative to control; type: functional, cell-based, Neutrophil
Method in brief: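 Neutrophils (6 × 10⁵/mL) supplemented with MeO-Suc-Ala-Ala-Pro-Val-p-nitroanilide (100 µM) elastase substrate, equilibrated 2 min at 37 °C, then exposed to test sample for 5 min. Stimulation with FMLP (100 nM)/cytochalasin B (0.5 µg/mL); elastase release followed continuously as absorbance change at 405 nm. DMSO-treated cells served as the 100% reference.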

[4] = Cytotoxicity against human A549 cells by MTT assay; type: cell-based; settings: read-out: ED50 (the source's name); method in brief: as §1
[5] = Cytotoxicity against human hepa59T/VGH cells by MTT assay; type: cell-based, Hepa 59T/VGH; settings: read-out: ED50 (the source's name); method in brief: as §1

IC50 ([3]; Homo sapiens, Neutrophil) [µg/mL] | SMILES | CC50 [1] [µg/mL] | CC50 [2] [µg/mL] | Elastase release (% of DMSO control) [3] [%] | CC50 [4] [µg/mL] | CC50 [5] [µg/mL]
– | C=C1CCCC(C)(C)[C@@H]1C[C@@H](O)/C(C)=C/CC[C@@H]1[C@@]2(C)CCCC(C)(C)[C@@H]2CC[C@@]1(C)O | > 10 | > 10 | 79.3 | > 10 | > 10
– | C=C1CCCC(C)(C)[C@@H]1CC/C(=C\CC[C@@H]1[C@@]2(C)CCCC(C)(C)[C@@H]2CC[C@@]1(C)O)CO | > 10 | > 10 | 74.4 | > 10 | > 10
– | C=C1CCCC(C)(C)[C@@H]1C/C=C(\C)[C@H]1CC[C@@H]2[C@@]3(C)CCCC(C)(C)[C@@H]3CC[C@@]2(C)O1 | > 10 | > 10 | 92.2 | > 10 | > 10
– | C=C1CCCC(C)(C)[C@@H]1C[C@@H]1O[C@]2(C)CC[C@H]3C(C)(C)CCC[C@]3(C)[C@H]2CC/C=C\1C | > 10 | > 10 | 82 | > 10 | > 10
– | C=C1CCCC(C)(C)[C@@H]1CCC(C)=O | > 10 | > 10 | – | > 10 | > 10
– | C=C1CCCC(C)(C)[C@@H]1C[C@H](OC(=O)c1ccccc1)/C(C)=C/CC[C@@H]1[C@@]2(C)CCCC(C)(C)[C@@H]2CC[C@@]1(C)O | > 10 | > 10 | 115.5 | > 10 | > 10
– | C=C1CCCC(C)(C)[C@@H]1C[C@H](O)/C(C)=C/CC[C@@H]1[C@@]2(C)CCCC(C)(C)[C@@H]2CC[C@@]1(C)O | 4 (≈ 8.99 µM) | 7.8 (≈ 17.5 µM) | 132.7 | 6.4 (≈ 14.4 µM) | 5.7 (≈ 12.8 µM)
– | C=C1CCCC(C)(C)[C@@H]1CC/C(=C/CC[C@@H]1[C@@]2(C)CCCC(C)(C)[C@@H]2CC[C@@]1(C)O)COC(=O)c1ccccc1 | > 10 | > 10 | 75.6 | > 10 | > 10
– | C=C1CCCC(C)(C)[C@@H]1CC[C@](C)(O)[C@@H]1CCC2[C@@](C)(CC[C@H]3C(C)(C)CCC[C@]23C)O1 (some centres undefined) | > 10 | > 10 | 81.3 | > 10 | > 10
– | C=C1CCCC(C)(C)[C@@H]1CC(=O)/C(C)=C/CC[C@@H]1[C@@]2(C)CCCC(C)(C)[C@@H]2CC[C@@]1(C)O | 8.5 (≈ 19.2 µM) | 10 (≈ 22.6 µM) | 95.1 | 5.3 (≈ 12 µM) | 6.8 (≈ 15.4 µM)
– | C=C1CCCC(C)(C)[C@@H]1C[C@@H](OC(=O)c1ccccc1)/C(C)=C/CC[C@@H]1[C@@]2(C)CCCC(C)(C)[C@@H]2CC[C@@]1(C)O | > 10 | > 10 | 85.6 | > 10 | > 10
4.6 (≈ 10.7 µM) | C=C1CCCC(C)(C)[C@@H]1CC/C(C)=C/CC[C@@H]1[C@@]2(C)CCCC(C)(C)[C@@H]2CC[C@@]1(C)O [AMBREIN] | > 10 | > 10 | – | > 10 | > 10
– | COc1cccc2c1C(=O)c1c(O)c3c(c(O)c1C2=O)C[C@@](O)(C(=O)CO)C[C@@H]3O[C@H]1C[C@H](N)[C@H](O)[C@H](C)O1 [DOXORUBICIN] | 0.12 (≈ 0.221 µM) | 0.12 (≈ 0.221 µM) | – | 0.21 (≈ 0.386 µM) | 0.11 (≈ 0.202 µM)
– | O=c1c(-c2ccc(O)cc2)coc2cc(O)cc(O)c12 [GENISTEIN] | – | – | 51.6 | – | –
